# According to ChEMBL document CHEMBL2021781, “Dual targeting of histone deacetylase and topoisomerase II with novel bifunctional inhibitors” (J Med Chem, 2012):
# Activity calls are given as the source filed them. No cut-off for these calls is given here.
# What was measured:
# [1] = target: T1, Protein deacetylase HDAC6 (Homo sapiens) (UniProt Q9UBN7); experiment: Inhibition of HDAC6-mediated tubulin acetylation in human DU145 cells at 90 nM after 4 hrs by Western blot analysis; assay type: cell-based; details: DU-145
# T1 sequence (whole entry): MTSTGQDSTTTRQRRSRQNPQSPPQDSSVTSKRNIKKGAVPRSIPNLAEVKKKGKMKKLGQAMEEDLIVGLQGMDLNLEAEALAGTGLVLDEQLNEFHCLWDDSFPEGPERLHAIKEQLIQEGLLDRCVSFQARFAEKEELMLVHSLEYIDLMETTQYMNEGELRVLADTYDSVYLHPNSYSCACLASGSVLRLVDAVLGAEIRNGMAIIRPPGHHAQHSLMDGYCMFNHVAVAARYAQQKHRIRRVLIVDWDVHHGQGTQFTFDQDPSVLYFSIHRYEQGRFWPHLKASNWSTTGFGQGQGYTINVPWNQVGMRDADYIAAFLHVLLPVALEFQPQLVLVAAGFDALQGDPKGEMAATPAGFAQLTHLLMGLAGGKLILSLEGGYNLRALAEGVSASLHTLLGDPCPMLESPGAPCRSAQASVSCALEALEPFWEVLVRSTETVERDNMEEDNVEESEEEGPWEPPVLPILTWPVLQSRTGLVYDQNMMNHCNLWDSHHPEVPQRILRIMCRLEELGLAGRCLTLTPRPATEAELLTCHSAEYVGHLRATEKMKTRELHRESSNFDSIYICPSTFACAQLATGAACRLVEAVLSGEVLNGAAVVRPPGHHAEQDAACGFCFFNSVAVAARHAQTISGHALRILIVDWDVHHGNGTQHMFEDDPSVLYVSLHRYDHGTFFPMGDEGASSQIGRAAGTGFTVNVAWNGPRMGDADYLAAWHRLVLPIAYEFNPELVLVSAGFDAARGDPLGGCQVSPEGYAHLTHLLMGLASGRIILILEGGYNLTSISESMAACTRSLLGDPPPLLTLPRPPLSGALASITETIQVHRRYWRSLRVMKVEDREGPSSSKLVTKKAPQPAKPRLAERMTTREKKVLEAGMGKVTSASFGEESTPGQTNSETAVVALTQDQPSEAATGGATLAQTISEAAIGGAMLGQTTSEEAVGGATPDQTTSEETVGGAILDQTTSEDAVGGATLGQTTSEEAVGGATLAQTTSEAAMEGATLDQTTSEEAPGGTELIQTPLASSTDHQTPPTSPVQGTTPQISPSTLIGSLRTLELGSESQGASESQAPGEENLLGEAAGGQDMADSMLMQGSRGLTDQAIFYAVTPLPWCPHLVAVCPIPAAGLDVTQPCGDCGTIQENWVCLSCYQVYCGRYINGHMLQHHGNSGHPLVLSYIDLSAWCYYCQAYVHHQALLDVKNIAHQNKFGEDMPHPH
# How it was run: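 DU-145 cells passaged 24 h before dosing, then treated 4 h, with no more than 0.1% DMSO including controls. Lysis in RIPA buffer with protease inhibitors, protein quantified against a BSA standard, SDS-PAGE and transfer. Blots probed with rabbit anti-tubulin and mouse anti-acetyl tubulin, read by near-infrared imaging at 700/800 nm.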
# [2] = Drug uptake in human A549 cell cytosol at 1 uM after 4 hrs by confocal microscopic analysis; assay type: ADME, cell-based
# How it was run: (§1)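 Cells plated on glass coverslips 24 h ahead, then given fresh media with compound at 1 μM for 4 h. After a PBS wash, coverslips were mounted and intracellular distribution imaged by confocal microscopy, excitation 488 nm. Done in DU-145 cells, with A549 lung tumor cells also examined.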
# [3] = tested on: SK-MES-1; experiment: Antiproliferative activity against human SKMES1 cells after 72 hrs by MTS assay; assay type: functional, cell-based; details: SK-MES-1, 72 h
# [4] = target: DNA topoisomerase 2-alpha (Homo sapiens) (UniProt P11388); experiment: Inhibition of topoisomerase 2 in human DU145 cells assessed as stabilization of enzyme-DNA cleavage complex at 130 nM after 30 mins by immunoblot analysis relative to control; assay type: cell-based; details: DU-145
# Sequence of DNA topoisomerase 2-alpha (Homo sapiens) (P11388 whole entry): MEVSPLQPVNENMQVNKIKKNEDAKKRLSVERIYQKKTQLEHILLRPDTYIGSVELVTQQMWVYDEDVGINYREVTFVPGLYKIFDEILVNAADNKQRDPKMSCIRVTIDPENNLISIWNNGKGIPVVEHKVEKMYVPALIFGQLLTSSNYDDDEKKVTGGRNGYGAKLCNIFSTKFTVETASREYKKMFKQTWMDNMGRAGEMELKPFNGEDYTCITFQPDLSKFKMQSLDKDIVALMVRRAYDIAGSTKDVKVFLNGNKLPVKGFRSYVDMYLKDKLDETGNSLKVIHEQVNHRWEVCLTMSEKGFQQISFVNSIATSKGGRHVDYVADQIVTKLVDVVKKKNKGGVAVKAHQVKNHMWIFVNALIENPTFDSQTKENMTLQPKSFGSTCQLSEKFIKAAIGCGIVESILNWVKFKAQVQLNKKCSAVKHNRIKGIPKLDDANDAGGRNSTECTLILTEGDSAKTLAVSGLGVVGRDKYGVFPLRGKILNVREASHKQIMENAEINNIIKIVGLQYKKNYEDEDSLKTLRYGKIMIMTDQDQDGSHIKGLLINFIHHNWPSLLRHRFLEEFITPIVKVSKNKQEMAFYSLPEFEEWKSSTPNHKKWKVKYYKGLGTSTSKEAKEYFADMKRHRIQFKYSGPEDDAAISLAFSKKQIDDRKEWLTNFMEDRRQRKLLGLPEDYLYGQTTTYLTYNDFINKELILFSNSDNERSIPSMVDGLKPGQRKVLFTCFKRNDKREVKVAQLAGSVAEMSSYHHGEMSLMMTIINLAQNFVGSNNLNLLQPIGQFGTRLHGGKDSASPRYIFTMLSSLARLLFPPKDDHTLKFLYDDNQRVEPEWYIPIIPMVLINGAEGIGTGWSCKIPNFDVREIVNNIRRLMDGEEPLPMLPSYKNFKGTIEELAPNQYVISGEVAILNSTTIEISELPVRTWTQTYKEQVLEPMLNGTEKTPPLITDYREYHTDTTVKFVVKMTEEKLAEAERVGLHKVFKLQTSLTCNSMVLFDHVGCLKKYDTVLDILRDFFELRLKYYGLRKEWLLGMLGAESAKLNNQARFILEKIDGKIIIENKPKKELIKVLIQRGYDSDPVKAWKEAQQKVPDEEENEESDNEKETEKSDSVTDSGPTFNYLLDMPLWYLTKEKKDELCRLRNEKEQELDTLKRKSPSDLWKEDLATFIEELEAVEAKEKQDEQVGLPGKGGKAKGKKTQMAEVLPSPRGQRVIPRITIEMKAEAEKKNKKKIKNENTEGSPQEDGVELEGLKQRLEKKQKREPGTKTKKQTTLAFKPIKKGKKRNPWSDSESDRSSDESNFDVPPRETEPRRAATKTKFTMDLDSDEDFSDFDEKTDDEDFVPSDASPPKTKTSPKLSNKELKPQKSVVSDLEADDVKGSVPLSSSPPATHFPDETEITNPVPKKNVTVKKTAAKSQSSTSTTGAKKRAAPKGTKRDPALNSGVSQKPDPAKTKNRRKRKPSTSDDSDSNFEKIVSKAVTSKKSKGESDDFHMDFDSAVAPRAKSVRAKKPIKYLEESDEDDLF
# How it was run: (§2)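 DU-145 cells dosed 30 min or 72 h; controls given 0.1% DMSO. 72 h samples equalized to the 30 min cell count before lysis in 1% sarkosyl. Lysates spun on a CsCl gradient at 31,000 RPM, room temperature, 12 h. Fractions holding Topo II–DNA complexes found by A260, slot-blotted onto nitrocellulose, and immunoblotted for Topo II.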
# [5] = target: Histone deacetylase 1 (Homo sapiens, UniProt Q13547); experiment: Inhibition of HDAC1 in human HeLa cell nuclear extract using Fluor de Lys as substrate after 15 mins by fluorometric analysis
# Sequence of Histone deacetylase 1 (Q13547 whole entry): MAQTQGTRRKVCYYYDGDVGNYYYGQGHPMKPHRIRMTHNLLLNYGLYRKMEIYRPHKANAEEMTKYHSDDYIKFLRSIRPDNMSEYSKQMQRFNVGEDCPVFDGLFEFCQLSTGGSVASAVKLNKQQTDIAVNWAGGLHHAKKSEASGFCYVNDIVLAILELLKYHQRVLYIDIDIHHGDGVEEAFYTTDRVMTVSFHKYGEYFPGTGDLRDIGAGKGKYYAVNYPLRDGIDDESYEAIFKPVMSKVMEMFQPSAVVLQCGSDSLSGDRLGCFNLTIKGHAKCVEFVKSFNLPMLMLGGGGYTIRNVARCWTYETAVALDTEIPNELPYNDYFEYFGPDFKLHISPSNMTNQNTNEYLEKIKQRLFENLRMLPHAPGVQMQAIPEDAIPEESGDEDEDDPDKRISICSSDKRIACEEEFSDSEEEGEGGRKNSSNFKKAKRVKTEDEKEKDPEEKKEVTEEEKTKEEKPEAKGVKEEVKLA
# [6] = target: T2, Histone deacetylase (Homo sapiens) (UniProt Q13547+O15379+Q9UBN7+Q92769+Q9UQL6+Q8WUI4+Q9BY41+Q96DB2+P56524+Q9UKV0+Q969S8); details: DU-145, 0.5 to 1 uM
# [7] = Drug uptake in human A549 cell perinuclear region at 1 uM after 4 hrs by confocal microscopic analysis; assay type: ADME, cell-based; details: a549, 4 h; how it was run: as §1
# [8] = tested on: DU-145; experiment: Antiproliferative activity against human DU145 cells after 72 hrs by MTS assay; assay type: functional, cell-based; details: DU-145, 72 h
# How it was run: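 DU-145 cells passaged 24 h before dosing and exposed 72 h; compounds from 10 mM DMSO stocks; controls given media with 0.1% DMSO; 37°C, 5% CO2. Viability read by MTS assay, with Trypan Blue staining also used. IC50 from the average of two experiments, each run in triplicate.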
# [9] = target: DNA topoisomerase 2-alpha (Homo sapiens) (UniProt P11388); experiment: Inhibition of topoisomerase 2 in human DU145 cells assessed as stabilization of enzyme-DNA cleavage complex at 130 nM after 72 hrs by immunoblot analysis; assay type: cell-based; details: DU-145; how it was run: as §2
# [10] = target: T2, Histone deacetylase (Homo sapiens); experiment: Inhibition of HDAC in human DU145 cells assessed as histone H4 acetylation after 24 hrs by Western blot analysis; assay type: cell-based; details: DU-145
# How it was run: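 DU-145 cells passaged 24 h before dosing, then exposed 24 h to compound in growth medium (final DMSO 0.1%); controls received 0.1% DMSO. Lysed in RIPA with protease inhibitors at 4°C, cleared at 14,000 × g. Protein quantified against BSA, boiled, transferred to nitrocellulose. Probed for acetyl-H3, acetyl-H4 and p21waf1 with actin loading control; read by near-infrared scanning at 700/800 nm.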
# [11] = target: T3, Protein deacetylase HDAC6 (Homo sapiens, UniProt Q9UBN7); experiment: Inhibition of HDAC6 in human HeLa cell nuclear extract using Fluor de Lys as substrate after 15 mins by fluorometric analysis
# T3 sequence (Q9UBN7 whole entry): T1 sequence (whole entry)
# [12] = Drug uptake in human DU145 cell perinuclear region at 1 uM after 4 hrs by confocal microscopic analysis; assay type: ADME, cell-based; details: du-145, 4 h; how it was run: as §1
# [13] = target: T2, Histone deacetylase (Homo sapiens); details: DU-145, 0.5 to 1 uM; remark: listed apart in the source
# [14] = Drug uptake in human DU145 cell cytosol at 1 uM after 4 hrs by confocal microscopic analysis; assay type: ADME, cell-based, DU-145; how it was run: as §1
# [15] = tested on: MCF7; experiment: Antiproliferative activity against human MCF7 cells after 72 hrs by MTS assay; assay type: functional, cell-based; details: MCF7, 72 h
smiles,measurement,setting,value
COc1cccc2c1C(=O)c1c(O)c3c(c(O)c1C2=O)C[C@@](O)(C(C)=O)C[C@@H]3O[C@H]1C[C@H](NCc2ccc(NC(=O)CCCCCCC(=O)NO)cc2)[C@H](O)[C@H](C)O1,inhibition,[1],Active
same,Drug uptake,[2],Active
same,IC50,[3],470 nM
same,inhibition,[4],inactive
same,IC50,[5],47 nM
same,inhibition,[6],Active
same,Drug uptake,[7],Active
same,IC50,[8],130 nM
same,inhibition,[9],Active
same,inhibition,[10],Dose-dependent effect
same,IC50,[11],20 nM
same,Drug uptake,[12],Active
same,inhibition,[13],inactive
same,Drug uptake,[14],Active
same,IC50,[15],990 nM
